# Source: ChEMBL document CHEMBL1153939, “Novel antagonists of serotonin-4 receptors: synthesis and biological evaluation of pyrrolothienopyrazines” (Bioorg Med Chem, 2009)
# Calls of active or inactive are those of the source. The rule behind the calls is not given here.
# How the values were obtained:
# Mus musculus [1] = assay: Inhibition of scopolamine-induced immediate working memory deficit in NMRI mouse at 0.3 to 3 mg/kg, ip by Y-maze test; assay type: functional, organism-based
# How it was run: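 Spontaneous alternation in male NMRI mice. Compound given ip in saline at 0.3, 1 and 3 mg/kg, 30 min before testing, alone or with scopolamine 1 mg/kg; four groups per dose (saline/saline, saline/scopolamine, compound/saline, compound/scopolamine). Alternation % = actual alternations / (total arm entries − 2) × 100.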
# [2] = biological target: T1, 5-hydroxytryptamine receptor 2C (Homo sapiens, UniProt P28335); assay: Displacement of [3H]mesulergine from human recombinant 5HT2C receptor
# T1 sequence (P28335 whole entry): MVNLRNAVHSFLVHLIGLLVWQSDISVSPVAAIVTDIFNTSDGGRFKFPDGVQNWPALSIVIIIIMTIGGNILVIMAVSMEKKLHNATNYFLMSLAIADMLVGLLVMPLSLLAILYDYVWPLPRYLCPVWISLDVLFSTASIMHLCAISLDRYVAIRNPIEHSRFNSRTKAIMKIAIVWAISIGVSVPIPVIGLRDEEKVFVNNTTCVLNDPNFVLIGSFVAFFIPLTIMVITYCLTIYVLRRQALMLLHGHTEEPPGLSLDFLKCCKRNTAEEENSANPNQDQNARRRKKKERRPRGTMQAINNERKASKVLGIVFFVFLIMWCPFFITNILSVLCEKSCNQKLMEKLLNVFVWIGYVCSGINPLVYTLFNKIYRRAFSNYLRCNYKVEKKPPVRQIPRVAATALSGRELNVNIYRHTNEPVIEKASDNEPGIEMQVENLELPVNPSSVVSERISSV
# [3] = biological target: 5-hydroxytryptamine receptor 2A (Homo sapiens, UniProt P28223); assay: Displacement of [3H]ketanserin form human recombinant 5HT2A receptor
# [4] = biological target: 5-hydroxytryptamine receptor 3A (Homo sapiens) (UniProt P46098); assay: Antagonist activity at 5HT3 receptor in hybrid NG108-15 cells assessed as inhibition of 5HT-induced current treated 1 min prior to agonist treatment by electrophysiology; assay type: functional, cell-based
# How it was run: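 NG108-15 cells grown in DMEM-HG with 5% FBS and HAT, then differentiated on polylysine glass with 2% DMSO for 48 h followed by ≥24 h with 1 mM dibutyryl-cAMP. Whole-cell recording at −60 mV in HEPES saline, pH 7.3, with a CsCl/CsMeSO3 pipette solution. 5-HT 50 µM applied by gravity every 2.5 min.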
# [5] = Toxicity in ip dosed NMRI mouse; assay type: organism-based; conditions: in vivo
# How it was run: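 Male NMRI mice (20–24 g) given ip drug in saline (10 mL/kg), groups of 4. Behavioural and neurological changes scored against controls by a standardized observation technique at 30 min, 3 h and 24 h post-dose. Approximate LD50 derived from deaths counted at 24 h.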
# Mus musculus [6] = assay: Antinociceptive activity against acetic acid-induced writhing in NMRI mouse assessed as number of stretches at 1 mg/kg, ip by writhing test; assay type: functional; conditions: route intraperitoneal
# How it was run: (§1)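 Groups of 8 male NMRI mice (20–24 g). Compound or reference given ip in saline (10 mL/kg) 15 min before ip 0.6% aqueous acetic acid (10 mL/kg). Stretches (back arching, pelvic rotation, hind-limb extension) counted over 10 min, beginning 10 min after acid. ANOVA + Fisher PLSD versus control.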
# [7] = biological target: Alpha-2A adrenergic receptor (Homo sapiens, UniProt P08913); assay: Displacement of [3H]RX821002 form human recombinant alpha2A adrenergic receptor
# [8] = biological target: 5-hydroxytryptamine receptor 7 (Homo sapiens, UniProt P34969); assay: Displacement of [3H]LSD form human recombinant 5HT7 receptor
# How it was run: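 Membranes from sf9 cells expressing human 5-HT6 (14 µg/mL) or 5-HT7 (38 µg/mL) incubated 90 min at 27 °C with 2 nM [3H]LSD in 50 mM Tris-HCl containing 10 mM MgSO4 and 0.5 mM EDTA. Nonspecific binding defined with clozapine (10 and 250 µM).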
# [9] = biological target: T2, 5-hydroxytryptamine receptor 1A (Homo sapiens, UniProt P08908); assay: Displacement of [3H]8OH-DPAT from human recombinant 5HT1A receptor
# T2 sequence (P08908 whole entry): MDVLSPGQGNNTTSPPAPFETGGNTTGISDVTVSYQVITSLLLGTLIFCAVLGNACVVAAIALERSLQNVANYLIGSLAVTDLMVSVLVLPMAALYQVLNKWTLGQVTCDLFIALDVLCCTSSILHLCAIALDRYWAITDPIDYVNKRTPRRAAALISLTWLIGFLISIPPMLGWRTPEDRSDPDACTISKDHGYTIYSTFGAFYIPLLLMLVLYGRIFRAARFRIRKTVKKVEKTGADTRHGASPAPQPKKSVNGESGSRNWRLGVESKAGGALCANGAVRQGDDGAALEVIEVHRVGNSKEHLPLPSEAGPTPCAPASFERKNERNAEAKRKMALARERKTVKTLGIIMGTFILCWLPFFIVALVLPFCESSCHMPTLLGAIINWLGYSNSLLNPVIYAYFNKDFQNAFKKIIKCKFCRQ
# [10] = biological target: 5-hydroxytryptamine receptor 4 (Mus musculus) (UniProt P97288); assay: Antagonist activity at mouse 5HT4a receptor expressed in african green monkey COS7 cells assessed as inhibition of 5HT-induced cAMP release relative to serotonin; assay type: functional, cell-based; set-up: scale not given: the % may be the effect or the level left; conditions: COS-7
# How it was run: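 Antagonist mode on the same transfected COS-7 cells expressing mouse 5-HT4(a). Cells labelled with [3H]adenine, then incubated with 0.75 mM IBMX, 0.1 µM forskolin and test agents for 5 min at 37 °C; stopped with ice-cold 5% TCA. cAMP read as [3H]ATP→[3H]cAMP conversion after Dowex/alumina chromatography. Mean of four independent experiments.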
# [11] = biological target: 5-hydroxytryptamine receptor 1D (Rattus norvegicus, UniProt P28565); assay: Displacement of [3H]5OH-tryptamine rat recombinant 5HT1D receptor
# [12] = biological target: 5-hydroxytryptamine receptor 4 (Cavia porcellus) (UniProt O70528); assay: Displacement of [3H]GR-113808 from 5HT4 receptor in guinea pig striatum membrane at 1 uM; assay type: cell membranes
# How it was run: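 Guinea pig membranes (15 µg protein/mL) incubated 30 min at 37 °C with 0.6 nM [3H]GR113808 in 50 mM HEPES, pH 7.4, with fixed test concentrations. Nonspecific binding defined with 10 µM serotonin.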
# [13] = biological target: Alpha-1A adrenergic receptor (Homo sapiens, UniProt P35348); assay: Displacement of [3H]prazosin form human recombinant alpha1A adrenergic receptor
# Mus musculus [14] = assay: Toxicity in NMRI mouse assessed as spontaneous alteration performance ar 0.3 to 3 mg/kg, ip by Y-maze test; assay type: organism-based; set-up: dose 0.3-3 mg/kg, route intraperitoneal; conditions: in vivo
# How it was run: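 Spontaneous alternation in male NMRI mice. Drug given ip in saline at 0.3, 1 and 3 mg/kg, 30 min before testing, with or without scopolamine 1 mg/kg. Four groups per dose: control, scopolamine, drug alone, drug+scopolamine. Alternation % = actual alternations/(total arm entries − 2) × 100. ANOVA plus Fisher PLSD.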
# Mus musculus [15] = assay: Antinociceptive activity against acetic acid-induced writhing in NMRI mouse assessed as number of stretches at 0.1 mg/kg, ip by writhing test; assay type: functional; conditions: route intraperitoneal; how it was run: as §1
# Alpha-1A adrenergic receptor, sequence (P35348 whole entry): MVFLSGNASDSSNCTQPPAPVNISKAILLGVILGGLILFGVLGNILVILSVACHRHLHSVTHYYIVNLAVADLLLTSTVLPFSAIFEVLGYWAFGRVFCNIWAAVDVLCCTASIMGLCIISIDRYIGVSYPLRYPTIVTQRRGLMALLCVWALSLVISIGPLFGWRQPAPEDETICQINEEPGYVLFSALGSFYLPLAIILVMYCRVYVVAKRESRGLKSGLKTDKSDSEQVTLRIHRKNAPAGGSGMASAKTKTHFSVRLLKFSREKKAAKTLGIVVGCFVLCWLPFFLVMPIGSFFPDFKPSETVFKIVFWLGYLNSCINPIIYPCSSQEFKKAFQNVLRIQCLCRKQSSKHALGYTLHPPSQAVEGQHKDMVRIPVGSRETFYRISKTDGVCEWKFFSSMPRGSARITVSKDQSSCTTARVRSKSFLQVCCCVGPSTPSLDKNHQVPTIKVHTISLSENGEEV
# 5-hydroxytryptamine receptor 7, sequence (P34969 whole entry): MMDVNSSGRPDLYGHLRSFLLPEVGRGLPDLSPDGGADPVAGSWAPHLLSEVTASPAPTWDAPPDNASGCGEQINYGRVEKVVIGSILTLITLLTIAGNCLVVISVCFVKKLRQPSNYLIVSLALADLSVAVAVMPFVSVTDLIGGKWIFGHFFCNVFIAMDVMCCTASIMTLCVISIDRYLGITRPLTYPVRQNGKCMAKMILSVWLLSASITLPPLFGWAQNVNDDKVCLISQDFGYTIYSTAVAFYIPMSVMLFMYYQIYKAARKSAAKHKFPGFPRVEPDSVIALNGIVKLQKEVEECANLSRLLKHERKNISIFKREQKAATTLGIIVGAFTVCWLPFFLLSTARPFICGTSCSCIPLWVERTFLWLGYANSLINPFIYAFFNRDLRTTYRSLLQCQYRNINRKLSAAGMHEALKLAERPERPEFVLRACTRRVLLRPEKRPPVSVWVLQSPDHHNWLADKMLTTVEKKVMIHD
# 5-hydroxytryptamine receptor 3A (Homo sapiens), sequence (P46098 whole entry): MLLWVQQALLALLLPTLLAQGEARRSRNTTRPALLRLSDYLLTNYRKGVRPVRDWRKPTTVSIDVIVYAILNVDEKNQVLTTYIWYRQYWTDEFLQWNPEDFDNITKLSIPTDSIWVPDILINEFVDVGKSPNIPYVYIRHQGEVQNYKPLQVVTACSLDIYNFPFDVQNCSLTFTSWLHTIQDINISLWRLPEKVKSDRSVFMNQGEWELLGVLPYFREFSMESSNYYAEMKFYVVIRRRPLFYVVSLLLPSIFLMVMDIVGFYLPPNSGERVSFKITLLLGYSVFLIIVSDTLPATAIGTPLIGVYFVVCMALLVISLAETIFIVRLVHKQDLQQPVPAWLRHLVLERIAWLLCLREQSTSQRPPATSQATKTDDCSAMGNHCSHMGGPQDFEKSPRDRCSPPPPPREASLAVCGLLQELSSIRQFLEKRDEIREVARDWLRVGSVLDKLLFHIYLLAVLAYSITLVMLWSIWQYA
# 5-hydroxytryptamine receptor 2A, sequence (P28223 whole entry): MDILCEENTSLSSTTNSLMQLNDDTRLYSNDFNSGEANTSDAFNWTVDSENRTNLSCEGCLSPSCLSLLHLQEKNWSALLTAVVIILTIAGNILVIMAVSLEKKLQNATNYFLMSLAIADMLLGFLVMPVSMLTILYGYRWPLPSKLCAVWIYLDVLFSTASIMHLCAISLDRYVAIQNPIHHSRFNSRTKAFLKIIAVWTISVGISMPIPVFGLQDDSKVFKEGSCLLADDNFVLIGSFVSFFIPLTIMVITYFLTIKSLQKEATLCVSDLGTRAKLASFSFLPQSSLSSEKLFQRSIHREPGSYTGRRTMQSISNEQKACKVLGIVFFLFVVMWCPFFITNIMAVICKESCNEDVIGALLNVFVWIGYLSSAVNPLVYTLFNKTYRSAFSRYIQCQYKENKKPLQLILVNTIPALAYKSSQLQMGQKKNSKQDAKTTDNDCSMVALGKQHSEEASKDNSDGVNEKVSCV
# Alpha-2A adrenergic receptor, sequence (P08913 whole entry): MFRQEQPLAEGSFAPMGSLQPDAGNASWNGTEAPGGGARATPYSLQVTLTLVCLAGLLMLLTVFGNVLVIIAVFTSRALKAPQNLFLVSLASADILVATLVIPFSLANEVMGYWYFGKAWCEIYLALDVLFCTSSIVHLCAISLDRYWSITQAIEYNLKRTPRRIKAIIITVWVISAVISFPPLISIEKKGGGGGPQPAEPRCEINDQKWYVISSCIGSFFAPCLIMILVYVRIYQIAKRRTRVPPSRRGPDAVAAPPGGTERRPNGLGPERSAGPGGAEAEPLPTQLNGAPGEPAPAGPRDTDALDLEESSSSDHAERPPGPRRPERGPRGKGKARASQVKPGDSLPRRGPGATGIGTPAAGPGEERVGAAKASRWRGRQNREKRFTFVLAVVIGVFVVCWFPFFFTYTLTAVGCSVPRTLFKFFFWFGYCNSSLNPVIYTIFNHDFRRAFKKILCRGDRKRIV
# 5-hydroxytryptamine receptor 4 (Cavia porcellus), sequence (O70528 whole entry): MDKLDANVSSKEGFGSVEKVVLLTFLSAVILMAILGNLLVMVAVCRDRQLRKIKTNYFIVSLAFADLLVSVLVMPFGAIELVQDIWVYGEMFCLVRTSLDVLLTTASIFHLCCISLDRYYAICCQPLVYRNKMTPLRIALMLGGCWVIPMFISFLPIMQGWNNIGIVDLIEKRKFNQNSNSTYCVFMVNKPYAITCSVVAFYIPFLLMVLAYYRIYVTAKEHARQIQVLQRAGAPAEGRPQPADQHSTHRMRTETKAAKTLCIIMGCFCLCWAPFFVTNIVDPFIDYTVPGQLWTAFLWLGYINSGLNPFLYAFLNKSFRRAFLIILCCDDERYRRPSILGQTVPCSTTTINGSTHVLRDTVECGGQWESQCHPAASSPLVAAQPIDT
# 5-hydroxytryptamine receptor 4 (Mus musculus), sequence (P97288 whole entry): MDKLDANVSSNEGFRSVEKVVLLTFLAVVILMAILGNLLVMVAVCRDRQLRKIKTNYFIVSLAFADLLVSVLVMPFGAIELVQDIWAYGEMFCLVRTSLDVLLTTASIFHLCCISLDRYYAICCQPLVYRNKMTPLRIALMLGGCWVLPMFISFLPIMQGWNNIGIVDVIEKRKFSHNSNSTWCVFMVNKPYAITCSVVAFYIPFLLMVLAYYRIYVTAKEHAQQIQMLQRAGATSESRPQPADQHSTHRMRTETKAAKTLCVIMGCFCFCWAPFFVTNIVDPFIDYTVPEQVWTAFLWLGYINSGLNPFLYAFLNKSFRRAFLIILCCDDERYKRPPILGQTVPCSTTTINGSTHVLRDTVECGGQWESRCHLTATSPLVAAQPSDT
# 5-hydroxytryptamine receptor 1D, sequence (P28565 whole entry): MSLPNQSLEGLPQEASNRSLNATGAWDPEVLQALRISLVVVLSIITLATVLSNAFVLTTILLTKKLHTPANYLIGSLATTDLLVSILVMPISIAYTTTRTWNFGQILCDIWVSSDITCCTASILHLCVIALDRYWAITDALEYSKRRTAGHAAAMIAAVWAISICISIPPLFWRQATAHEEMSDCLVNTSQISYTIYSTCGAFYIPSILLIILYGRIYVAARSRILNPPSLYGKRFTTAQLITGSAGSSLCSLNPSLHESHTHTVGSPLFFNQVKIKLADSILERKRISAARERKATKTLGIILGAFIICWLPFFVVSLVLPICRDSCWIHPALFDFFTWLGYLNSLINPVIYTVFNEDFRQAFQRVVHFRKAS
smiles,measurement,setting,value
CCCN1CCC(COc2nc3scc(C)c3n3cccc23)CC1,Activity,Mus musculus [1],inactive
same,IC50,[2],72.4 nM
same,IC50,[3],> 10000 nM
same,Activity,[4],inactive
same,LD50,[5],200 mg/kg
same,Activity,Mus musculus [6],7.6
same,IC50,[7],891 nM
same,IC50,[8],> 1000 nM
same,IC50,[9],5010 nM
same,Activity,[10],80%
same,IC50,[11],4570 nM
same,inhibition,[12],100%
same,IC50,[13],74.1 nM
same,Activity,Mus musculus [14],Non-toxic
same,Activity,Mus musculus [15],12.5
